# Experimental data: ChEMBL document CHEMBL3769385 (J Med Chem, 2016)
# pEC50: −log10 of the molar value.
# Columns and labels:
# [1] = target: T1, 5-hydroxytryptamine receptor 2B (Homo sapiens, UniProt P41595); experiment: Agonist activity at recombinant human 5HT2B receptor expressed in Flp-In-293 cells assessed as calcium flux by FLIPR assay relative to 5-HT; assay type: functional, cell-based
# [2] = target: T2, 5-hydroxytryptamine receptor 2C (Homo sapiens) (UniProt P28335); experiment: Agonist activity at recombinant human 5HT2C-INI receptor expressed in Flp-In-293 cells assessed as calcium flux by FLIPR assay relative to 5-HT; assay type: functional, cell-based
# T2 sequence (whole entry): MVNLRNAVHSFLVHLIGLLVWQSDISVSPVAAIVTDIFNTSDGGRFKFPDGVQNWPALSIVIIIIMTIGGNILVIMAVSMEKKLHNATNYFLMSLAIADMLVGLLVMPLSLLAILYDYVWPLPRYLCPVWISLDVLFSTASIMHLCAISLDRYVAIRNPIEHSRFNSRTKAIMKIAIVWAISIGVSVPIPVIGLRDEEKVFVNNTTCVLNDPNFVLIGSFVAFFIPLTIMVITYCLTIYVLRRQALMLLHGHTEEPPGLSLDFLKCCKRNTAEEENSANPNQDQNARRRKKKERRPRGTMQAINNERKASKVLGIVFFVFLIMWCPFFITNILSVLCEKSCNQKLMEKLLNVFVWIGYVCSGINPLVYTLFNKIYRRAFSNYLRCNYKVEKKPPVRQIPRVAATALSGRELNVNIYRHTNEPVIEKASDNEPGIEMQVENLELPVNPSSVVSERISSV
# [3] = target: Serotonin 2 receptors; 5-HT2a & 5-HT2c (Homo sapiens) (UniProt P28223+P28335); experiment: Selectivity ratio of EC50 for recombinant human 5HT2A receptor to EC50 for recombinant human 5HT2C-INI receptor
# Homo sapiens = species on record: Homo sapiens; experiment: Selectivity ratio of EC50 for recombinant human 5HT2B receptor to EC50 for recombinant human 5HT2C-INI receptor
# How it was run: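 Calcium flux measured by FLIPR in Flp-In-293 cells stably expressing human 5-HT2B or 5-HT2C-INI receptors.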
# [4] = target: T3, 5-hydroxytryptamine receptor 2A (Homo sapiens, UniProt P28223); experiment: Agonist activity at human 5HT2A receptor expressed in Flp-In-293 cells assessed as calcium flux by FLIPR assay relative to 5-HT; assay type: functional, cell-based
# [5] = target: T3, 5-hydroxytryptamine receptor 2A
# [6] = target: T1, 5-hydroxytryptamine receptor 2B
# [7] = target: T4, 5-hydroxytryptamine receptor 2C (Homo sapiens, UniProt P28335); experiment: Agonist activity at recombinant human 5HT2C-INI receptor expressed in Flp-In-293 cells assessed as calcium flux by FLIPR assay; assay type: functional, cell-based; settings: for pEC50: read-out: EC50; for EC50: read-out: pEC50 (converted)
# T4 sequence (P28335 whole entry): T2 sequence (whole entry)
# T3 sequence (P28223 whole entry): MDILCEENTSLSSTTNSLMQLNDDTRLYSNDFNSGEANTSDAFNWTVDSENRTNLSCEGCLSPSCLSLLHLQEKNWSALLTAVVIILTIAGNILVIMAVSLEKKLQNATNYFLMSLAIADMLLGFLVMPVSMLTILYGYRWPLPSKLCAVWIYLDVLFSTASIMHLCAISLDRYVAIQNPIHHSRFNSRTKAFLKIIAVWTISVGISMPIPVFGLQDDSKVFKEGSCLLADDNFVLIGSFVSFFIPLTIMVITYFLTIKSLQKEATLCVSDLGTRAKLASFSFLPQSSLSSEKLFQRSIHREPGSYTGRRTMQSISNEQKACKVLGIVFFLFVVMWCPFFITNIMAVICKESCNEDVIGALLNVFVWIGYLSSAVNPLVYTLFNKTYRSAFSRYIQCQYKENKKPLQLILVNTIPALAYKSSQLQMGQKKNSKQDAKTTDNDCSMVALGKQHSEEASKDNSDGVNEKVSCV
# T1 sequence (P41595 whole entry): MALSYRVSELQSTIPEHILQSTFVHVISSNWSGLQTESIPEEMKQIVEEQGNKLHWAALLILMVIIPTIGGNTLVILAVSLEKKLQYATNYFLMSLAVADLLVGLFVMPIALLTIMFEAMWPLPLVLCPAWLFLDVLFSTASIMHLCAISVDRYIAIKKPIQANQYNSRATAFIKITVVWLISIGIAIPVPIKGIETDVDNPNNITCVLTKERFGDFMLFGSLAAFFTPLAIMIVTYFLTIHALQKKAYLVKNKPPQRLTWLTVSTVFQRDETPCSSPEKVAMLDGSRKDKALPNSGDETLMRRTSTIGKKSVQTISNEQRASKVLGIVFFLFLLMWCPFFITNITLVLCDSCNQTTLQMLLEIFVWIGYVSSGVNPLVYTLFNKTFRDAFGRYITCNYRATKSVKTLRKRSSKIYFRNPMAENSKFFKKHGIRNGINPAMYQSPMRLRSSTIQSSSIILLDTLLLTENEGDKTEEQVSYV
# Chain of Serotonin 2 receptors; 5-HT2a & 5-HT2c (Homo sapiens) (P28223 whole entry, looked up, one chain of several): as the sequence (P28223 whole entry) above
Structure (SMILES),Emax [1] [%],Emax [2] [%],other results
"C=CCOc1ccc(F)c(F)c1C1CC1CN (single isomer, unassigned; (+))",35,100,
"COc1ccc(Cl)c(Cl)c1C1CC1CN (single isomer, unassigned; (-))",53,104,Ratio EC50 [3]: 40; Ratio EC50 (Homo sapiens): 31; Emax [4]: 88%
C=CCOc1ccc(Cl)c(F)c1C1CC1CN (stereo in doubt; (-)-22d),,87,
C=CCOc1ccc(Cl)c(Cl)c1C1CC1CN (stereo in doubt; (-)-22f),,93,
COc1ccc(F)c(Cl)c1C1CC1CN (stereo in doubt; (+)-20g),,89,Emax [4]: 77%
"COc1cc(F)c(Cl)cc1C1CC1CN (single isomer, unassigned; (+)) [listing 1 of 2 here]",59,97,Emax [4]: 93%
C=CCOc1cc(Cl)c(Cl)cc1C1CC1CN (stereo in doubt; (-)-22e),,84,
"C=CCOc1ccc(Cl)c(Cl)c1C1CC1CN (single isomer, unassigned; (+))",,70,
"NCC1CC1c1c(OCCF)ccc(Cl)c1Cl (single isomer, unassigned; (+))",,90,
"C=CCOc1ccc(F)c(Cl)c1C1CC1CN (single isomer, unassigned; (-)) [listing 1 of 2 here]",,89,
NCC1CC1c1cc(Cl)c(F)cc1OCCF (stereo in doubt; (-)-21c),26,70,
"C=CCOc1ccc(Cl)c(F)c1C1CC1CN (single isomer, unassigned; (+))",,90,
"NCC1CC1c1cc(Cl)c(F)cc1OCCF (single isomer, unassigned; (+))",39,87,
"C=CCOc1ccc(F)c(F)c1C1CC1CN (single isomer, unassigned; (-))",26,89,
"COc1ccc(F)c(F)c1C1CC1CN (single isomer, unassigned; (+)) [listing 1 of 2 here]",64,108,Emax [4]: 79%
"COc1cc(F)c(Cl)cc1C1CC1CN (single isomer, unassigned; (+)) [listing 2 of 2 here]",,,pEC50 [5]: 7.09; pEC50 [6]: 7.60; pEC50 [7]: 8.12; EC50 [7]: 7.76 nM
"C=CCOc1ccc(F)c(Cl)c1C1CC1CN (single isomer, unassigned; (+)) [listing 1 of 2 here]",,,EC50 [7]: 97.7 nM
"COc1cc(Cl)c(Cl)cc1C1CC1CN (single isomer, unassigned; (+))",,95,Emax [4]: 85%
"COc1cc(F)c(F)cc1C1CC1CN (single isomer, unassigned; (-)) [listing 1 of 2 here]",,,pEC50 [5]: 6.29
"COc1ccc(Cl)c(F)c1C1CC1CN (single isomer, unassigned; (-))",64,93,Emax [4]: 86%
"COc1ccc(F)c(Cl)c1C1CC1CN (single isomer, unassigned; (-))",,96,Emax [4]: 72%
COc1cc(F)c(Cl)cc1C1CC1CN (stereo in doubt; (-)-20c) [listing 1 of 2 here],44,98,Emax [4]: 88%
NCC1CC1c1c(OCCF)ccc(Cl)c1F (stereo in doubt; (+)-21d),,86,
"COc1ccc(F)c(F)c1C1CC1CN (single isomer, unassigned; (+)) [listing 2 of 2 here]",,,pEC50 [5]: 6.36; pEC50 [6]: 6.68; pEC50 [7]: 8.02

Structure (SMILES),Emax [1] [%],Emax [2] [%],other results
"C=CCOc1ccc(F)c(Cl)c1C1CC1CN (single isomer, unassigned; (-)) [listing 2 of 2 here]",,,pEC50 [7]: 6.98
"NCC1CC1c1c(OCCF)ccc(Cl)c1F (single isomer, unassigned; (-))",,80,
"C=CCOc1cc(Cl)c(Cl)cc1C1CC1CN (single isomer, unassigned; (+))",,88,
"COc1cc(F)c(F)cc1C1CC1CN (single isomer, unassigned; (+))",69,108,
"NCC1CC1c1cc(F)c(F)cc1OCCF (single isomer, unassigned; (-))",,73,
"C=CCOc1cc(F)c(Cl)cc1C1CC1CN (single isomer, unassigned; (+)) [listing 1 of 2 here]",34,87,
"C=CCOc1ccc(F)c(Cl)c1C1CC1CN (single isomer, unassigned; (+)) [listing 2 of 2 here]",,92,
"COc1cc(F)c(F)cc1C1CC1CN (single isomer, unassigned; (-)) [listing 2 of 2 here]",59,104,
COc1ccc(F)c(F)c1C1CC1CN (stereo in doubt; (-)-20b),62,108,Emax [4]: 72%
"NCC1CC1c1c(OCCF)ccc(F)c1F (single isomer, unassigned; (-))",,78,
NCC1CC1c1c(OCCF)ccc(F)c1Cl (stereo in doubt; (-)-21g),,80,
COc1ccc(Cl)c(Cl)c1C1CC1CN (stereo in doubt; (+)-20f),26,98,Emax [4]: 78%
"COc1ccc(Cl)c(F)c1C1CC1CN (single isomer, unassigned; (+)) [listing 1 of 2 here]",,,pEC50 [5]: 6.67; pEC50 [6]: 6.45; pEC50 [7]: 7.89
COc1cc(F)c(Cl)cc1C1CC1CN (stereo in doubt; (-)-20c) [listing 2 of 2 here],,,pEC50 [5]: 6.63; pEC50 [6]: 6.48; pEC50 [7]: 7.80
COc1cc(Cl)c(Cl)cc1C1CC1CN (stereo in doubt; (-)-20e),,89,Emax [4]: 75%
"C=CCOc1cc(F)c(Cl)cc1C1CC1CN (single isomer, unassigned; (-))",22,77,
"NCC1CC1c1c(OCCF)ccc(F)c1F (single isomer, unassigned; (+))",,96,
"COc1ccc(Cl)c(F)c1C1CC1CN (single isomer, unassigned; (+)) [listing 2 of 2 here]",52,92,Emax [4]: 85%
"NCC1CC1c1cc(F)c(F)cc1OCCF (single isomer, unassigned; (+))",,95,
"NCC1CC1c1cc(Cl)c(Cl)cc1OCCF (single isomer, unassigned; (-))",,75,
"C=CCOc1cc(F)c(Cl)cc1C1CC1CN (single isomer, unassigned; (+)) [listing 2 of 2 here]",,,pEC50 [6]: 6.00
"NCC1CC1c1c(OCCF)ccc(Cl)c1Cl (single isomer, unassigned; (-))",,85,
"NCC1CC1c1c(OCCF)ccc(F)c1Cl (single isomer, unassigned; (+))",,86,
"NCC1CC1c1cc(Cl)c(Cl)cc1OCCF (single isomer, unassigned; (+))",,87,
